Measured values: ChEMBL document CHEMBL2163298, “Inhibition of human topoisomerases I and II by simocyclinone D8” (J Nat Prod, 2012)
Activity calls are given as the source filed them. The calls are words filed in the database; no cut-off is given here.

Tests used:
[1] = target: DNA topoisomerase 2-alpha (Homo sapiens) (UniProt P11388); assay: Inhibition of human topoisomerase 2-mediated relaxation of supercoiled pBR322 DNA at 50 to 400 uM after 30 mins by agarose gel electrophoresis
Outline: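 Human Topo II (2 units) relaxed 0.3 μg supercoiled pBR322 at 37 °C for 30 min. Stopped with 25 mM EDTA, 5 min. Analyzed on agarose gels.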

[2] = target: T1, DNA topoisomerase 1 (Homo sapiens) (UniProt P11387); assay: Dissociation of human topo 1-CPT-DNA ternary complex assessed as reduction in nicked DNA formation at 160 uM after 10 mins by dilution DNA cleavage assay; parameters: scale not given: the % may be the effect or the level left
T1 sequence (whole entry): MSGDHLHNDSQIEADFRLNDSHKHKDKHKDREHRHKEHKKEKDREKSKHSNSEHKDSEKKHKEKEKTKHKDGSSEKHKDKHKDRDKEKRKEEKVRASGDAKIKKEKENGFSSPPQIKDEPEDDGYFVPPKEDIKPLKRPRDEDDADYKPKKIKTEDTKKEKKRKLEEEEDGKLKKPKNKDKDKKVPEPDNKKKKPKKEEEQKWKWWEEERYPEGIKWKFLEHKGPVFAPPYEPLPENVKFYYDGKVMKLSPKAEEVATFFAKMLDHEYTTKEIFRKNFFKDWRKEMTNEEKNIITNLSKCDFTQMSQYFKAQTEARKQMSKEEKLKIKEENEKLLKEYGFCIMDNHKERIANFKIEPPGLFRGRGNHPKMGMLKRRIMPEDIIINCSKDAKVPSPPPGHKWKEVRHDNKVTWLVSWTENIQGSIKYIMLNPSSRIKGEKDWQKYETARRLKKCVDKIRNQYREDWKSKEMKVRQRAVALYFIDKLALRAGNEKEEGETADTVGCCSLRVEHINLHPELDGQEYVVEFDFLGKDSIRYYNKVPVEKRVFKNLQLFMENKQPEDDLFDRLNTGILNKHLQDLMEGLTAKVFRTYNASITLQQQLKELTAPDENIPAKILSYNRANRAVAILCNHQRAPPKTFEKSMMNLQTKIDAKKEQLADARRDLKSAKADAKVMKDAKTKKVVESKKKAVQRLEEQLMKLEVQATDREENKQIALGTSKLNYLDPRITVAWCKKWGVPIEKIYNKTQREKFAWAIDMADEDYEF
Outline: (§1)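 Topo I cleavage mix (0.6 μg relaxed plasmid, 5 units human Topo I, 2.5 μM CPT), 37 °C 5 min. Then diluted 10-fold in drug-free buffer or buffer holding 2.5 μM CPT, 160 μM SD8, or both, 37 °C 10 min. SDS/EDTA/proteinase K workup. Nicked DNA normalized to the undiluted control; mean and absolute deviation of two assays.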

[3] = target: T1, DNA topoisomerase 1 (Homo sapiens); assay: Dissociation of human topo 1-CPT-DNA ternary complex assessed as reduction in nicked DNA formation at 160 uM after 10 mins by dilution DNA cleavage assay in presence of 2.5 uM CPT; parameters: scale not given: the % may be the effect or the level left; outline: as §1
[4] = target: T1, DNA topoisomerase 1 (Homo sapiens); assay: Inhibition of human topoisomerase 1-mediated plasmid DNA cleavage at 25 to 200 uM after 10 mins by agarose gel electrophoresis
Outline: (§2)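 Relaxed plasmid (0.3 μg) with 5 units human Topo I at 37 °C for 10 min. Buffer: pH 7.5, 1 mM MgCl2. Stopped with 1% SDS, then 25 mM EDTA and 100 μg/mL proteinase K, 37 °C 15 min. Phenol extraction, 1.2% agarose gel with ethidium bromide at 2 V/cm for 12 h. 5 μM CPT reaction as control.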

[5] = target: T1, DNA topoisomerase 1 (Homo sapiens); assay: Dissociation of human topo 1-CPT-DNA ternary complex assessed as reduction in nicked DNA formation measuring remaining ternary complex at 150 uM after 20 mins by two-step DNA cleavage assay
Outline: (§3)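 Topo I with 7.5 μM CPT on relaxed plasmid DNA (6-fold scaled cleavage mix: 50 mM Tris-HCl pH 7.5, 1 mM MgCl2, 1 mM DTT, BSA), 37 °C 5 min. Then 150 μM SD8 or DMSO (2% final), continued at 37 °C. Aliquots taken at set times, stopped with 1% SDS, then EDTA/proteinase K 37 °C 15 min. Nicked DNA read on ethidium agarose gels.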

[6] = target: T1, DNA topoisomerase 1 (Homo sapiens); assay: Inhibition of human topoisomerase 1-mediated relaxation of supercoiled pBR322 DNA at 50 to 400 uM after 15 to 30 mins by agarose gel electrophoresis in presence of 1 mM magnesium
Outline: (§4)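 Human Topo I relaxation of supercoiled pBR322 at 37 °C, run as the standard assay. Mg2+ raised up to 1 mM, NaCl up to 100 mM, or potassium glutamate up to 200 mM. Products resolved on agarose gels.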

[7] = target: T1, DNA topoisomerase 1 (Homo sapiens); assay: Stimulation of human topoisomerase 1-mediated plasmid DNA cleavage at 25 to 200 uM after 10 mins by agarose gel electrophoresis; outline: as §2
[8] = target: T1, DNA topoisomerase 1 (Homo sapiens); assay: Inhibition of human topoisomerase 1-mediated relaxation of supercoiled pBR322 DNA at 50 to 400 uM after 15 to 30 mins by agarose gel electrophoresis in presence of 200 mM potassium glutamate; outline: as §4
[9] = target: T1, DNA topoisomerase 1 (Homo sapiens); assay: Inhibition of human topoisomerase 1-mediated relaxation of supercoiled pBR322 DNA at 50 to 400 uM after 15 to 30 mins by agarose gel electrophoresis
Outline: (§5)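 Supercoiled pBR322 (0.3 μg) relaxed by human Topo I (1 unit, 30 min; or 2 units, 15 min) or calf thymus Topo I (0.5 unit, 15 min), 37 °C. Buffer: 50 mM Tris-HCl pH 7.5, 1 mM MgCl2, 1 mM DTT, 50 μg/mL BSA. Stopped with 25 mM EDTA. Run on 1.2% agarose in TAE, ethidium-stained and quantified. IC50 taken from these gels.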

[10] = target: DNA topoisomerase 2-alpha (Homo sapiens) (UniProt P11388); assay: Dissociation of human topo 2-etoposide-DNA ternary complex assessed as nicked DNA formation at 150 uM after 20 mins by two-step DNA cleavage assay; conditions: in the assay text read “linear DNA” for “nicked DNA”
Outline: (§6)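 Human Topo II with 7.5 μM etoposide on relaxed plasmid DNA (50 mM Tris-HCl pH 8, 10 mM MgCl2, 10 mM DTT, 1 mM ATP, BSA; 6-fold scale), 37 °C 5 min. Then 150 μM SD8 or 2% DMSO at 37 °C. Timed aliquots stopped with 1% SDS, then EDTA/proteinase K 50 °C 60 min. Linear DNA quantified on ethidium agarose gels.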

DNA topoisomerase 1 = target: T2, DNA topoisomerase 1 (Homo sapiens, UniProt P11387); assay: Inhibition of human topoisomerase 1-mediated relaxation of supercoiled pBR322 DNA after 15 to 30 mins by agarose gel electrophoresis; outline: as §5
T2 sequence (P11387 whole entry): T1 sequence (whole entry)

[11] = target: T1, DNA topoisomerase 1 (Homo sapiens); assay: Dissociation of human topo 1-CPT-DNA ternary complex assessed as reduction in nicked DNA formation at 150 uM by two-step DNA cleavage assay; parameters: scale not given: the % may be the effect or the level left; outline: as §3
[12] = target: T1, DNA topoisomerase 1 (Homo sapiens); assay: Inhibition of human topoisomerase 1-mediated relaxation of supercoiled pBR322 DNA at 50 to 400 uM after 15 to 30 mins by agarose gel electrophoresis in presence of 100 mM NaCl; outline: as §4
[13] = target: DNA topoisomerase 2-alpha (Homo sapiens) (UniProt P11388); assay: Inhibition of human topoisomerase 2-mediated plasmid DNA cleavage preincubated at 150 uM for 5 mins before addition of poison measured after 10 mins by agarose gel electrophoresis
Outline: (§7)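 Two-step assay at 4-fold scale: Topo I or human Topo II with 150 μM SD8, 37 °C 5 min. Aliquots then given 7.5 μM CPT (Topo I) or 7.5 μM etoposide (Topo II), 37 °C 10 min. Stopped with 1% SDS, then proteinase K (Topo I 37 °C 15 min; Topo II 50 °C 60 min). Gel readout.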

[14] = target: DNA topoisomerase 2-alpha (Homo sapiens) (UniProt P11388); assay: Dissociation of human topo 2-etoposide-DNA ternary complex assessed as reduction in […] formation at 150 uM by two-step DNA cleavage assay; outline: as §6
[15] = target: T1, DNA topoisomerase 1 (Homo sapiens); assay: Dissociation of human topo 1-CPT-DNA ternary complex assessed as reduction in nicked DNA formation at 160 uM after 10 mins by dilution DNA cleavage assay relative to untreated-control; parameters: scale not given: the % may be the effect or the level left; outline: as §1
[16] = target: T3, Topoisomerase I (Bos taurus) (UniProt Q2HPH0); assay: Inhibition of calf thymus topoisomerase 1-mediated relaxation of supercoiled pBR322 DNA after 15 mins by agarose gel electrophoresis; outline: as §5
T3 sequence (whole entry): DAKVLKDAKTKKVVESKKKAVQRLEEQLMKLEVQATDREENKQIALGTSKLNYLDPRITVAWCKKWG

[17] = target: T1, DNA topoisomerase 1 (Homo sapiens); assay: Inhibition of human topoisomerase 1-mediated plasmid DNA cleavage preincubated at 150 uM for 5 mins before addition of poison measured after 10 mins by agarose gel electrophoresis; outline: as §7
[18] = target: T1, DNA topoisomerase 1 (Homo sapiens); assay: Ratio of CPT IC50 to compound IC50 for human topoisomerase 1-mediated relaxation of supercoiled pBR322 DNA
[19] = target: DNA topoisomerase 2-alpha (Homo sapiens) (UniProt P11388); assay: Inhibition of human topoisomerase 2-mediated plasmid DNA cleavage at 25 to 200 uM after 10 mins by agarose gel electrophoresis electrophoresis
Outline: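 Relaxed plasmid (0.3 μg) with 5 units human Topo II and 1 mM ATP at 37 °C for 10 min. Buffer: pH 8, 10 mM MgCl2. Stopped with 1% SDS, then EDTA and proteinase K at 50 °C for 60 min. Extracted and run on ethidium agarose gels.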

Chain of DNA topoisomerase 2-alpha (Homo sapiens) (P11388 whole entry): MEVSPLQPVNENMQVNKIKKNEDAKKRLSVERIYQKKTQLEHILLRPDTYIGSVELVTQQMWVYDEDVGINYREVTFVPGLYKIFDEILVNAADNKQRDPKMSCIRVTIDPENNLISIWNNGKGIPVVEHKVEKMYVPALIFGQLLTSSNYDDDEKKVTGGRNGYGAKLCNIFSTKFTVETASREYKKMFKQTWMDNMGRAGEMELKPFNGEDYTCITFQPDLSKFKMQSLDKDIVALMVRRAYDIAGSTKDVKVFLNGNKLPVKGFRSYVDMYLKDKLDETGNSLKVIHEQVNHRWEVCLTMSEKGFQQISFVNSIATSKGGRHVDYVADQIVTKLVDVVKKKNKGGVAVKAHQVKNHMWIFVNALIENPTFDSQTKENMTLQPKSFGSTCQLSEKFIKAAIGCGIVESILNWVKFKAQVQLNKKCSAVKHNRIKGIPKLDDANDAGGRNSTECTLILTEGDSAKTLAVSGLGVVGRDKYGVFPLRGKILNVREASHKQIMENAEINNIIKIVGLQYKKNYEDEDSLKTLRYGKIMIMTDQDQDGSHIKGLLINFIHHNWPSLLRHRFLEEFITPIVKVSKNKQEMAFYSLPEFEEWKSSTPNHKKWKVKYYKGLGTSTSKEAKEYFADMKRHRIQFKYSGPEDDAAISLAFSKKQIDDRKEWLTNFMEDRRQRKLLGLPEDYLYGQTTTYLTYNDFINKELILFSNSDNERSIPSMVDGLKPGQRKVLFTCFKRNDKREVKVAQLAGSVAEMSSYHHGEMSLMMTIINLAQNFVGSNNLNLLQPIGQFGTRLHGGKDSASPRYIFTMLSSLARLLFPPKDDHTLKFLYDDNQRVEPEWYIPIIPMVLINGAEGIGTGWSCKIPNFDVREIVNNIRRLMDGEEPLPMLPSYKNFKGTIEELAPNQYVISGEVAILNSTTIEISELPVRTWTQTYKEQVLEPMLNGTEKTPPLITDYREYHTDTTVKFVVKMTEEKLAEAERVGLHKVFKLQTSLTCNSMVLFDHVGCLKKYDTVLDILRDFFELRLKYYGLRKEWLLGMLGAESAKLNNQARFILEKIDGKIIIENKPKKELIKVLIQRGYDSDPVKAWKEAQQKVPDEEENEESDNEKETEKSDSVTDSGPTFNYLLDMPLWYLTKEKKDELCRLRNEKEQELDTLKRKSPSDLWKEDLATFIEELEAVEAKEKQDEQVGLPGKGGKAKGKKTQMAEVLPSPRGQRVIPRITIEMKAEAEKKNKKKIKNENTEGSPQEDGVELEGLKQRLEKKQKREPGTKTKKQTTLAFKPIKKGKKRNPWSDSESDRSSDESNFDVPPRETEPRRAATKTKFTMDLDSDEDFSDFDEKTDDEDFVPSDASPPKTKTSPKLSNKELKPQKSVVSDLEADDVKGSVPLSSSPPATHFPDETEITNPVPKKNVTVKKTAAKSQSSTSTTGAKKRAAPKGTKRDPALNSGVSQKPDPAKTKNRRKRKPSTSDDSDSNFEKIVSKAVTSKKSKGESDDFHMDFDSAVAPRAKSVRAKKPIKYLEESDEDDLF

With `CC(=O)O[C@@H]1[C@@H](C)O[C@@H](c2ccc3c(c2O)[C@@H](O)[C@]24O[C@@]2(C3=O)[C@@]2(O)C(=O)C=C(C)C[C@@]2(O)C[C@@H]4O)C[C@H]1OC(=O)/C=C/C=C/C=C/C=C/C(=O)Nc1c(O)c2ccc(O)c(Cl)c2oc1=O` [SIMOCYCLINONE D8] the inhibition [1] was “Active”, the Activity [2] was 55% and the Activity [3] was 46%. For the same molecule, the inhibition [4] was “Active”, the Activity [5] was 53% and the inhibition [6] was “Active”. For the same molecule, the Activity [7] was “inactive”, the inhibition [8] was “Active” and the inhibition [9] was “Active”. It also gave an Activity [10] of 107%, an IC50 (DNA topoisomerase 1) of 60 µM and an Activity [11] of 40%. The inhibition [12] was “Active”, the inhibition [13] was “Active” and the Activity [14] was “inactive”. The Activity [15] was 20%, the inhibition [16] was “Active” and the inhibition [17] was “Active”. For the same molecule, the Ratio IC50 [18] was 0.5 and the inhibition [19] was “Active”.
